Values after ≈ are worked out from the molar mass of the structure shown.
How the values were obtained:
[1] = tested on: Mycobacterium tuberculosis; experiment: Antimycobacterial activity against Mycobacterium tuberculosis H37Ra at 100 ug/ml after 6 days by microplate alamar blue assay; assay type: functional; conditions: 144 h
Outline: (§1)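 H37Ra from frozen inoculum, 2.5 × 10⁵ CFU/mL final, in 7H9GC medium; compounds from 10 mg/mL DMSO stock tested at 100, 50, 25, 10, 5 and 1 μg/mL in triplicate, run twice. Incubated 6 days, then alamar blue plus Tween 80 added, read after 24 h visually and by fluorescence. Percent inhibition against bacteria-only and medium-only wells; MIC50 is the lowest concentration giving ~50% inhibition.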

[2] = Cytotoxicity against human HuH7 cells assessed as incorporation of [3H]thymidine into DNA after 2 days by scintillation counting; assay type: cell-based, Huh-7
Outline: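 Huh-7 cells plated at 1 × 10⁴/well, compounds at 200, 100, 50, 10 and 1 μg/mL in triplicate, DMSO control, 2 days at 37 °C. Pulsed with 0.5 μCi/well [³H]-thymidine for 12-18 h, harvested onto filters, and incorporated DNA label counted by liquid scintillation.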

[3] = Cytotoxicity against human HuH7 cells after 2 days by XTT assay; assay type: cell-based, Huh-7
Outline: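 Huh-7 cells seeded at 2 × 10⁴/well and allowed to attach 6-8 h, then exposed to 200, 100, 50, 10 and 1 μg/mL compound, DMSO control, 2 days at 37 °C. XTT reagent added for 4 h at 37 °C; absorbance read at 450-500 nm.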

[4] = tested on: Mycobacterium tuberculosis; experiment: Antimycobacterial activity against Mycobacterium tuberculosis H37Ra after 6 days by microplate alamar blue assay; assay type: functional; conditions: 144 h; outline: as §1
[5] = tested on: Mycobacterium tuberculosis; experiment: Antimycobacterial activity against Mycobacterium tuberculosis H37Ra at 25 ug/ml after 4 days; assay type: functional
Outline: (§2)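 THP-1 cells, 2 × 10⁵/well, differentiated 3 days with 100 nM PMA, then infected 3 h with ~10⁷ CFU H37Ra. Non-phagocytosed bacteria removed. Compounds at 25, 10, 5 or 1 μg/mL in triplicate, rifampicin or isoniazid controls at 2.5 μg/mL, 4 days. Lysates plated in serial dilution on 7H11, colonies counted at 2-3 weeks. Percent CFU reduction versus untreated control; run twice.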

[6] = tested on: Mycobacterium tuberculosis; experiment: Antimycobacterial activity against Mycobacterium tuberculosis H37Ra at 1 ug/ml after 6 days by microplate alamar blue assay; assay type: functional; conditions: 144 h; outline: as §1
[7] = tested on: Mycobacterium tuberculosis; experiment: Antimycobacterial activity against Mycobacterium tuberculosis H37Ra at 10 ug/ml after 6 days by microplate alamar blue assay; assay type: functional; conditions: 144 h; outline: as §1
[8] = tested on: Mycobacterium tuberculosis; experiment: Antimycobacterial activity against Mycobacterium tuberculosis H37Ra at 10 ug/ml after 4 days; assay type: functional; outline: as §2
[9] = tested on: Mycobacterium tuberculosis; experiment: Antimycobacterial activity against Mycobacterium tuberculosis H37Ra at 25 ug/ml after 6 days by microplate alamar blue assay; assay type: functional; conditions: 144 h; outline: as §1
[10] = tested on: Mycobacterium tuberculosis; experiment: Antimycobacterial activity against Mycobacterium tuberculosis H37Ra at 50 ug/ml after 6 days by microplate alamar blue assay; assay type: functional; conditions: 144 h; outline: as §1
[11] = tested on: Mycobacterium tuberculosis; experiment: Antimycobacterial activity against Mycobacterium tuberculosis H37Ra at 5 to 10 ug/ml after 6 days by microplate alamar blue assay; assay type: functional; outline: as §1
[12] = tested on: Mycobacterium tuberculosis; experiment: Antimycobacterial activity against Mycobacterium tuberculosis H37Ra at 5 ug/ml after 6 days by microplate alamar blue assay; assay type: functional; conditions: 144 h; outline: as §1
[13] = tested on: Mycobacterium tuberculosis; experiment: Antimycobacterial activity against Mycobacterium tuberculosis H37Ra at 2.5 ug/ml after 4 days; assay type: functional; outline: as §2

Compound | inhibition at 100 µg/mL [1] | CC50 at 48 h [2] | CC50 at 48 h [3] | MIC50 [4] | inhibition at 50 µg/mL [10] | also measured
O=c1[nH]c(=O)n([C@H]2C[C@@H](I)[C@@H](CO)O2)cc1F | 40% | > 100 µg/mL | > 100 µg/mL | – | – | –
O=c1ccn([C@@H]2O[C@H](CO)[C@@H](Br)[C@@H]2O)c(=O)[nH]1 | 24% | > 100 µg/mL | > 100 µg/mL | – | – | –
Cc1cn([C@@H]2O[C@H](CO)[C@@H](Br)[C@@H]2O)c(=O)[nH]c1=O | 50% | > 100 µg/mL | > 100 µg/mL | 1 µg/mL (≈ 3.11 µM) | – | Activity [5]: >90%; inhibition at 1 µg/mL [6]: 50%; inhibition at 10 µg/mL [7]: 75%; Activity [8]: 80%
O=c1[nH]c(=O)n([C@@H]2O[C@H](CO)[C@@H](Br)[C@@H]2O)cc1F | 91% | > 100 µg/mL | > 100 µg/mL | 25 µg/mL (≈ 76.9 µM) | – | inhibition at 25 µg/mL [9]: 50%
O=c1ccn([C@@H]2O[C@H](CO)[C@H](O)[C@H]2Br)c(=O)[nH]1 | 0% | > 100 µg/mL | > 100 µg/mL | – | – | –
Cc1cn([C@@H]2O[C@H](CO)[C@H](O)[C@H]2Br)c(=O)[nH]c1=O | 80% | > 100 µg/mL | > 100 µg/mL | 25 µg/mL (≈ 77.9 µM) | 60% | –
Cc1cn([C@H]2C[C@H](Br)[C@@H](CO)O2)c(=O)[nH]c1=O | 100% | > 100 µg/mL | > 100 µg/mL | 5 µg/mL (≈ 16.4 µM) | 82% | inhibition (INH) [11]: 5%; Activity [5]: 90%; Activity [8]: 50%
O=c1[nH]c(=O)n([C@@H]2O[C@H](CO)[C@H](O)[C@H]2Br)cc1F | 0% | > 100 µg/mL | > 100 µg/mL | – | – | inhibition at 25 µg/mL [9]: 50%
O=c1[nH]c(=O)n([C@H]2C[C@H](Br)[C@@H](CO)O2)cc1F | 80% | > 100 µg/mL | > 100 µg/mL | 50 µg/mL (≈ 162 µM) | 50% | –
O=c1[nH]c(=O)n([C@H]2C[C@@H](Br)[C@@H](CO)O2)cc1F | 100% | > 100 µg/mL | > 100 µg/mL | 25 µg/mL (≈ 80.9 µM) | 63% | inhibition at 25 µg/mL [9]: 40%
O=c1[nH]c(=O)n([C@H]2C[C@@H](Cl)[C@@H](CO)O2)cc1F | 90% | > 100 µg/mL | > 100 µg/mL | 25 µg/mL (≈ 94.5 µM) | 60% | inhibition at 25 µg/mL [9]: 40%
Cc1cn([C@H]2C[C@H](Cl)[C@@H](CO)O2)c(=O)[nH]c1=O | 68% | > 100 µg/mL | > 100 µg/mL | 50 µg/mL (≈ 192 µM) | 50% | –
O=c1[nH]c(=O)n([C@H]2C[C@H](I)[C@@H](CO)O2)cc1F | 32% | > 100 µg/mL | > 100 µg/mL | – | – | –
O=c1[nH]c(=O)n([C@H]2C[C@H](Cl)[C@@H](CO)O2)cc1F | 40% | > 100 µg/mL | > 100 µg/mL | – | – | –
Cc1cn([C@H]2C[C@H](I)[C@@H](CO)O2)c(=O)[nH]c1=O | 0% | > 100 µg/mL | > 100 µg/mL | – | – | –
O=c1[nH]c(=O)n([C@H]2C[C@H](F)[C@@H](CO)O2)cc1F | 0% | – | – | – | – | –
Cc1cn([C@H]2C[C@H](F)[C@@H](CO)O2)c(=O)[nH]c1=O [ALOVUDINE] | 0% | – | – | – | – | –
N[C@@H]1CONC1=O [CYCLOSERINE] | – | – | – | 5 µg/mL (≈ 49 µM) | 100% | inhibition at 25 µg/mL [9]: 80%; inhibition at 5 µg/mL [12]: 50%
NNC(=O)c1ccncc1 [ISONIAZID] | – | – | – | < 1 µg/mL | – | Activity [13]: >98%; inhibition at 1 µg/mL [6]: 100%
CO[C@H]1/C=C/O[C@@]2(C)Oc3c(C)c(O)c4c(O)c(c(/C=N/N5CCN(C)CC5)c(O)c4c3C2=O)NC(=O)/C(C)=C\C=C\[C@H](C)[C@H](O)[C@@H](C)[C@@H](O)[C@@H](C)[C@H](OC(C)=O)[C@@H]1C [RIFAMPIN] | – | – | – | < 0.5 µg/mL | – | Activity [13]: >98%

Source: ChEMBL document CHEMBL1157790, “3'-bromo analogues of pyrimidine nucleosides as a new class of potent inhibitors of Mycobacterium tuberculosis” (J Med Chem, 2010)
